Measurements taken from ChEMBL document CHEMBL1955829, “Synthesis and biological evaluation of 4β-sulphonamido and 4β-[(4'-sulphonamido)benzamide]podophyllotoxins as DNA topoisomerase-IIα and apoptosis inducing agents” (2012).
The source made the active and inactive calls. The rule behind the calls is not given here.

Experiments:
COLO 205 [1] = experiment: Induction of apoptosis in human COLO205 cells assessed as up-regulation of p16 at 4 uM after 24 hrs by Western blotting analysis; assay type: functional, cell-based
Method in brief: (§1)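 Colo-205 cells treated 24 h at 4 µM and lysed in ice-cold RIPA with protease inhibitors and NaF. Protein measured by Bradford; 50 µg per lane run on 12% SDS-PAGE and transferred to PVDF. Membrane blocked 2 h, primary antibody (topo-IIα/β, p21, p16, pro-caspase-3, NF-kB p65) overnight at 4 °C, HRP secondary 1:2000 for 1 h, chemiluminescence detection; β-actin as loading control. Reduced procaspase-3 taken as caspase-3 activation.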

[2] = target: DNA topoisomerase 2-beta (Mus musculus) (UniProt Q64511); experiment: Inhibition of topoisomerase 2beta in mouse embryonic fibroblasts after 1.5 hrs by comet assay; conditions: concentration not given here
ZR-75-1 = experiment: Growth inhibition of human ZR-75-1 cells after 48 hrs by sulforhodamine B assay; assay type: functional; conditions: ZR-75-1, 48 h
Method in brief: (§2)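 Cells grown in DMEM with 10% FBS and 2 mM L-glutamine, plated at densities set by doubling time, and held 24 h before dosing. Exposure was 48 h to 0.1, 1, 10 and 100 µM in triplicate wells. Cells fixed with cold TCA (final 10%) 60 min at 4 °C and stained with 0.4% SRB 20 min. Bound dye eluted in 10 mM Tris base and read at 540 nm (690 nm reference). GI50 is the concentration giving 50% reduction in net protein gain versus control; values are the mean of three determinations.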

COLO 205 [3] = experiment: Induction of apoptosis in human COLO205 cells assessed as up-regulation of p21 at 4 uM after 24 hrs by Western blotting analysis; assay type: functional, cell-based; method in brief: as §1
[4] = Growth inhibition of human DWD cells after 48 hrs by sulforhodamine B assay; assay type: functional; method in brief: as §2
KB = experiment: Growth inhibition of human KB cells after 48 hrs by sulforhodamine B assay; assay type: functional; method in brief: as §2
COLO 205 [5] = experiment: Cell cycle arrest in human COLO205 cells assessed as accumulation at G0 phase at 4 uM after 24 hrs by FACS analysis (reference value: 4.29%); assay type: functional
Method in brief: (§3)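 Colo-205 cells seeded at […] per 60 mm dish and treated 24 h at 4 µM; TSA arm used TSA at 4 µM for 12 h. Cells trypsinised, fixed in ice-cold 70% ethanol 30 min at 4 °C, RNase 1 mg/mL 30 min at 37 °C, then propidium iodide/citrate/Triton stain. DNA content of 20,000 events read by flow cytometry; phase percentages from histograms.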

COLO 205 [6] = experiment: Growth inhibition of human COLO205 cells after 48 hrs by sulforhodamine B assay; assay type: functional; conditions: COLO 205, 48 h; method in brief: as §2
COLO 205 [7] = experiment: Cell cycle arrest in human COLO205 cells assessed as accumulation at G0 phase at 4 uM after 24 hrs by FACS analysis in presence of HDAC inhibitor, trichostatin A (reference value: 4.06%); assay type: functional; method in brief: as §3
[8] = target: DNA topoisomerase 2-alpha (Homo sapiens) (UniProt P11388); experiment: Inhibition of topoisomerase 2alpha in human in COLO205 cells assessed as induction of single-strand DNA breaks at 4 uM after 24 hrs by comet assay; assay type: cell-based; conditions: COLO 205
Method in brief: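 Colo-205 cells treated 24 h at 4 µM. Electrophoresis 20 min at 40 V in 0.5% TBE pH 8. Slides stained with SYBR green 30 min and imaged by fluorescence microscopy at 20×.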

COLO 205 [9] = experiment: Down regulation of topoisomerase 2beta in human COLO205 cells at 4 uM after 24 hrs by Western blotting analysis; assay type: functional, cell-based; method in brief: as §1
COLO 205 [10] = experiment: Cytotoxicity against human COLO205 cells at 2 uM after 24 hrs by MTT assay; assay type: functional, cell-based
Method in brief: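 Colo-205 cells plated at 10,000 per well, left overnight, then exposed 24 h at 2, 4 or 8 µM. MTT added for 2 h at 37 °C, formazan dissolved in extraction buffer, and optical density read at 570 nm against untreated cells.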

COLO 205 [11] = experiment: Cell cycle arrest in human COLO205 cells assessed as accumulation at S phase at 4 uM after 24 hrs by FACS analysis in presence of HDAC inhibitor, trichostatin A (reference value: 7.89%); assay type: functional; method in brief: as §3
COLO 205 [12] = experiment: Up-regulation of topoisomerase 2alpha in human COLO205 cells at 4 uM after 24 hrs by Western blotting analysis in presence of HDAC inhibitor, trichostatin A; assay type: functional, cell-based
Method in brief: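 Colo-205 cells exposed 24 h to test agent plus TSA, each at 4 µM. Western blot of lysates probed for topo-IIα, with β-actin as loading control.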

COLO 205 [13] = experiment: Down regulation of topoisomerase 2alpha in human COLO205 cells at 4 uM after 24 hrs by Western blotting analysis; assay type: functional, cell-based; method in brief: as §1

DNA topoisomerase 2-alpha (Homo sapiens), sequence (P11388 whole entry): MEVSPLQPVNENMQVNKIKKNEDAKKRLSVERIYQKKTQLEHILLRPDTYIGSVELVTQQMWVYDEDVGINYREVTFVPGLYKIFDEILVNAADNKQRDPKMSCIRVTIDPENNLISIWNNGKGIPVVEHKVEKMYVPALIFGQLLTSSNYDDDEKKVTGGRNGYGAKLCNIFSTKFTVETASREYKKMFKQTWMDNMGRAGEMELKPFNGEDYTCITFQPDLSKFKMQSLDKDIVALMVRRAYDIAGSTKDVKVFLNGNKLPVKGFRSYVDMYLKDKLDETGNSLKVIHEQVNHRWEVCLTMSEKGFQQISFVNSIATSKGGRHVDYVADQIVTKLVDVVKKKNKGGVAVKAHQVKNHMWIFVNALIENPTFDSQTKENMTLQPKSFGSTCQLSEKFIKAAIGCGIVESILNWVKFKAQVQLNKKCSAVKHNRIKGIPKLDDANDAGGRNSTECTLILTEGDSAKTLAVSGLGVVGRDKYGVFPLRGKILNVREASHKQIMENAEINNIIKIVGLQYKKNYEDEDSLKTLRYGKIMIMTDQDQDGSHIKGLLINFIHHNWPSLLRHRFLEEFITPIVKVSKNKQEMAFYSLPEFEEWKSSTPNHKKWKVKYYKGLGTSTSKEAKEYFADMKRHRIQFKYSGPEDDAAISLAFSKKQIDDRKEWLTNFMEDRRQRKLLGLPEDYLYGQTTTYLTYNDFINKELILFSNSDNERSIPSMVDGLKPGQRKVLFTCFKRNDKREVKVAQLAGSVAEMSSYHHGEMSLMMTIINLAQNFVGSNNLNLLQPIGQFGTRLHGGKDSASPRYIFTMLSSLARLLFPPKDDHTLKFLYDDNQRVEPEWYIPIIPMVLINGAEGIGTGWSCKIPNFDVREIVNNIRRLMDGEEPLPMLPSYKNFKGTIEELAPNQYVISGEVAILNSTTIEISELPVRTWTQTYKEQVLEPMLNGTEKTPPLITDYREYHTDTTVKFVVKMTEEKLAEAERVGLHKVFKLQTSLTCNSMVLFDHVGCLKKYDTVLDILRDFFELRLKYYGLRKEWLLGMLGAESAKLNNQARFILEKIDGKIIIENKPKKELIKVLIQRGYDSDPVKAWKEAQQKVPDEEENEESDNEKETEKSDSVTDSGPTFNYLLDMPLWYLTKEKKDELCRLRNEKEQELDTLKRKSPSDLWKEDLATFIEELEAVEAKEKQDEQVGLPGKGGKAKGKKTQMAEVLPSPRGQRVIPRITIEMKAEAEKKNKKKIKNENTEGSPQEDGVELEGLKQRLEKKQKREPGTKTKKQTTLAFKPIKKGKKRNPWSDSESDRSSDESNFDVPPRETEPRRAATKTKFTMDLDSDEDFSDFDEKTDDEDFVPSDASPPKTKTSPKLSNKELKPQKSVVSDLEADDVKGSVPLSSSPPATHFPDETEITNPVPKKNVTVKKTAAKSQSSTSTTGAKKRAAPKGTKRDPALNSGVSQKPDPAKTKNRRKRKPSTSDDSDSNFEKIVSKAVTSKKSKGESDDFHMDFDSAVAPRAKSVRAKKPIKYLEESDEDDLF
DNA topoisomerase 2-beta (Mus musculus), sequence (Q64511 whole entry): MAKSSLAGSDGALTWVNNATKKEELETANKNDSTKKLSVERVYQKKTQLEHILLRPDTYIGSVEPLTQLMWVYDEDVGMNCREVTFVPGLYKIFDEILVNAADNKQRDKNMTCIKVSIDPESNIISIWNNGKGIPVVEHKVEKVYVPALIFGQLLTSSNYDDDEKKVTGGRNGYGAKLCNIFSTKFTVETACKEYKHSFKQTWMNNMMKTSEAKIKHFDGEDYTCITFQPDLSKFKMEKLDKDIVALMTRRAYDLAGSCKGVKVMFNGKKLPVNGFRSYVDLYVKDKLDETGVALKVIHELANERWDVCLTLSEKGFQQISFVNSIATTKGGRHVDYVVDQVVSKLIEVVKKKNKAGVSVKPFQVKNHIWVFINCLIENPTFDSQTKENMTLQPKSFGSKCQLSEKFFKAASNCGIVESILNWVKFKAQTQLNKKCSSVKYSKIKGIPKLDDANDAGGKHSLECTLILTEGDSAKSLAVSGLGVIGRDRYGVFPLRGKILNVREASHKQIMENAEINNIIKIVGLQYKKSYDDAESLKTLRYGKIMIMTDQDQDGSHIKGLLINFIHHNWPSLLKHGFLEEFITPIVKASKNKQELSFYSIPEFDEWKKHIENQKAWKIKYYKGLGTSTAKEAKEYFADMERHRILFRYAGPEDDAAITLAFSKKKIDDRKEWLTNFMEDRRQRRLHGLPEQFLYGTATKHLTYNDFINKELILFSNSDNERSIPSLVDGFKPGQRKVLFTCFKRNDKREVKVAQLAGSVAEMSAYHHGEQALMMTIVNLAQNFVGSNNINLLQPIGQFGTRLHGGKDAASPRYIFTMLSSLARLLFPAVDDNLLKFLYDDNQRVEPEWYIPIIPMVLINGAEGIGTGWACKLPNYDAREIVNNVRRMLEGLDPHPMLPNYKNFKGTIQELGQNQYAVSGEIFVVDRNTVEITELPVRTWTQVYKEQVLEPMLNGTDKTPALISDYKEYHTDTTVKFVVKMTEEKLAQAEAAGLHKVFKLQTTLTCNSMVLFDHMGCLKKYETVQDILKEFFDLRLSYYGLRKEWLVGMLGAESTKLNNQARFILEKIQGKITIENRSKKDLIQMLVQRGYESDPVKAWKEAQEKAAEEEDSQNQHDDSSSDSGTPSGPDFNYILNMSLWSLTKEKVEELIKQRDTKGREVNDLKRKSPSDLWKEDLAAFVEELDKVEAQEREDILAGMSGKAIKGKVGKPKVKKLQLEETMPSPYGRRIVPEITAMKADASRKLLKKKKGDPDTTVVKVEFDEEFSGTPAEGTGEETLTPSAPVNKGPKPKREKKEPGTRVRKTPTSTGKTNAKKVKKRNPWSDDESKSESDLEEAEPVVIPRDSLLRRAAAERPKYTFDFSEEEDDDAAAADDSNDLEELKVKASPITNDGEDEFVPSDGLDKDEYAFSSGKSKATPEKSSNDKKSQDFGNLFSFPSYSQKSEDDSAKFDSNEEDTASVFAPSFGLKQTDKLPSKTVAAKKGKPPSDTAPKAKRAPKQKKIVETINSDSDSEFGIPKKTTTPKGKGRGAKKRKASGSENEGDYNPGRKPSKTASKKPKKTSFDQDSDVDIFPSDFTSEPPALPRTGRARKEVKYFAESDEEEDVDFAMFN

| Structure (SMILES) | Activity (COLO 205 [1]) | inhibition [2] [%] | GI50 (ZR-75-1) [nM] | Activity (COLO 205 [3]) | GI50 [4] [nM] | GI50 (KB) [nM] | Activity (COLO 205 [5]) [%] | GI50 (COLO 205 [6]) [nM] | Activity (COLO 205 [7]) [%] | inhibition [8] | Activity (COLO 205 [9]) | Activity (COLO 205 [10]) | Activity (COLO 205 [11]) [%] | Activity (COLO 205 [12]) | Activity (COLO 205 [13]) |
| --- | --- | --- | --- | --- | --- | --- | --- | --- | --- | --- | --- | --- | --- | --- | --- |
| COc1cc([C@@H]2c3cc4c(cc3[C@@H](O[C@@H]3O[C@@H]5CO[C@@H](C)O[C@H]5[C@H](O)[C@H]3O)[C@H]3COC(=O)[C@H]23)OCO4)cc(OC)c1O [ETOPOSIDE] | Active | 100 | 200 | Active | 620 | 310 | 5.95 | 130 | 56.29 | Active | Active | Active | 8.55 | Active |  |
| COC(=O)c1sccc1S(=O)(=O)N[C@@H]1c2cc3c(cc2[C@@H](c2cc(OC)c(OC)c(OC)c2)[C@H]2C(=O)OC[C@@H]21)OCO3 | Active |  | 60 | Active | 40 | 40 | 23.94 | 40 | 57.43 | 60% |  | Active | 7.85 | Active | Active |
